Test results published in ChEMBL document CHEMBL1144399, “Peptoid-peptide hybrids as potent novel melanocortin receptor ligands” (J Med Chem, 2005).
Where a SMILES comes first, the peptide text is derived from it. [ ]: non-standard residue; d: D form. Gly(N(CH2)2(3-indolyl)) = O=C(O)CNCCc1c[nH]c2ccccc12; Gly(N-(CH2)3-guanidino) = N=C(N)NCCCNCC(=O)O; Nle = CCCC[C@H](N)C(=O)O; Nphe = O=C(O)CNCc1ccccc1; NBuGly = CCCCNCC(=O)O; Nlys = NCCCCNCC(=O)O

Tests used:
Assay type in all cases: cell-based, HEK293
Melanocortin receptor 5 [1] = target: T1, Melanocortin receptor 5 (Mus musculus, UniProt P41149); test: Effective concentration against mouse melanocortin receptor-5 expressed in 293 HEK cells
T1 sequence (P41149 whole entry): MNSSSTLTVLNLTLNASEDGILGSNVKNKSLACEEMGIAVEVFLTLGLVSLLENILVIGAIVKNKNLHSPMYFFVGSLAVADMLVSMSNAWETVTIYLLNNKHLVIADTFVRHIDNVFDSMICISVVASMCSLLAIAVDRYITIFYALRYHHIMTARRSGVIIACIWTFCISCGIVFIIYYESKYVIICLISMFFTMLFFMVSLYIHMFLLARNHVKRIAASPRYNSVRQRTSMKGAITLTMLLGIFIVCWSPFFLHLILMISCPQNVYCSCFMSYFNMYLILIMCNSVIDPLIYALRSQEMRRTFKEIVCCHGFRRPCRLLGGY
Method in brief: (§1)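 LacZ reporter-gene activation assay in HEK293 cells expressing human MC3, human MC4 or mouse MC5 receptor. Dose-response curves run up to 30 µM. EC50 reported as -log(EC50) (M) with 95% confidence ranges. Incomplete or absent curves at 30 µM were not assigned values.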

Melanocortin receptor 4 [2] = target: T2, Melanocortin receptor 4 (Homo sapiens, UniProt P32245); test: Effective concentration against human melanocortin receptor-4 expressed in 293 HEK cells; method in brief: as §1
T2 sequence (P32245 whole entry): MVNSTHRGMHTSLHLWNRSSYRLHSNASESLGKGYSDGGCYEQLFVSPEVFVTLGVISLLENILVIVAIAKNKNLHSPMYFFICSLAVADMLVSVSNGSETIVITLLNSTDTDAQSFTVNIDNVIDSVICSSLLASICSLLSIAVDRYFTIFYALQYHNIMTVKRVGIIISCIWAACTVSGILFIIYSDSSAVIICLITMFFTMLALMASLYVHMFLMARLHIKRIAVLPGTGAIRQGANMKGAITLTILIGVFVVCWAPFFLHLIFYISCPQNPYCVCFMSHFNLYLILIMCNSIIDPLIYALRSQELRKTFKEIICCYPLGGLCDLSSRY

Melanocortin receptor 4 [3] = target: T2, Melanocortin receptor 4; test: Displacement of [125I]NDP-MSH from human melanocortin receptor-4 expressed in 293 HEK cells
Method in brief: (§2)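 Radioligand competition with [125I]-NDP-MSH on HEK293 cells expressing human MC3, human MC4 or mouse MC5 receptor. Ligands up to 30 µM. IC50 reported as -log(IC50) (M) with 95% confidence ranges. Ligands without activation activity were tested only at a single 30 µM concentration.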

Melanocortin receptor 3 [4] = target: T3, Melanocortin receptor 3 (Homo sapiens, UniProt P41968); test: Effective concentration against human melanocortin receptor-3 expressed in 293 HEK cells; method in brief: as §1
T3 sequence (P41968 whole entry): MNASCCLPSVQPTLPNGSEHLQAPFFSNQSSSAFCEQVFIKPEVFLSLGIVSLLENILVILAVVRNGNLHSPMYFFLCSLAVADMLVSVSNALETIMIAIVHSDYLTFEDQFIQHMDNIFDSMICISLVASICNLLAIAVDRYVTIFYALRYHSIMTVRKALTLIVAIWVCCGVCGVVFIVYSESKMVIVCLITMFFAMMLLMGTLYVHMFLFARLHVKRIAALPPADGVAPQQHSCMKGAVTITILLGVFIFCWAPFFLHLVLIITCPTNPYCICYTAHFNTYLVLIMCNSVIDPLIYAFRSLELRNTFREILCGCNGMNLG

Melanocortin receptor 3 [5] = target: T3, Melanocortin receptor 3; test: Displacement of [125I]NDP-MSH from human melanocortin receptor-3 expressed in 293 HEK cells; method in brief: as §2
Melanocortin receptor 5 [6] = target: T1, Melanocortin receptor 5; test: Displacement of [125I]NDP-MSH from mouse melanocortin receptor-5 expressed in 293 HEK cells; method in brief: as §2

Row | Compound | EC50 (Melanocortin receptor 5 [1]) [µM] | EC50 (Melanocortin receptor 4 [2]) [µM] | IC50 (Melanocortin receptor 4 [3]) [µM] | EC50 (Melanocortin receptor 3 [4]) [µM] | IC50 (Melanocortin receptor 3 [5]) [µM] | IC50 (Melanocortin receptor 5 [6]) [µM]
1 | CCCCN(CC(=O)NCC(=O)N(CCCCN)CC(=O)N[C@@H](Cc1ccccc1)C(=O)N(CCCN=C(N)N)CC(=O)N[C@@H](Cc1c[nH]c2ccccc12)C(=O)NCC(N)=O)C(C)=O (Ac-[NBuGly]G[Nlys]F[Gly(N-(CH2)3-guanidino)]WG-NH2) | 6.31 | 3.16 | 5.01 |  |  | 
2 | CCCCN(CC(=O)NCC(=O)N(CCCCN)CC(=O)N[C@H](Cc1ccccc1)C(=O)N(CCCN=C(N)N)CC(=O)N(CC(=O)NCC(N)=O)Cc1c[nH]c2ccccc12)C(C)=O |  | 5.01 | 3.98 |  |  | 3.98
3 | CCCC[C@H](NC(C)=O)C(=O)NCC(=O)N(CCCCN)CC(=O)N[C@H](Cc1ccccc1)C(=O)N[C@@H](CCCN=C(N)N)C(=O)N(CC(=O)NCC(N)=O)Cc1c[nH]c2ccccc12 | 2 | 1.26 | 0.158 | 5.01 | 0.794 | 0.631
4 | CCCC[C@H](NC(C)=O)C(=O)NCC(=O)N[C@@H](CCCCN)C(=O)N(CC(=O)N(CCCN=C(N)N)CC(=O)N(CCc1c[nH]c2ccccc12)CC(=O)NCC(N)=O)Cc1ccccc1 (Ac-[Nle]GK[Nphe][Gly(N-(CH2)3-guanidino)][Gly(N(CH2)2(3-indolyl))]G-NH2) | 7.94 |  |  |  |  | 
5 | CCCCN(CC(=O)NCC(=O)N[C@@H](CCCCN)C(=O)N(CC(=O)N[C@@H](CCCN=C(N)N)C(=O)N[C@@H](Cc1c[nH]c2ccccc12)C(=O)NCC(N)=O)Cc1ccccc1)C(C)=O (Ac-[NBuGly]GK[Nphe]RWG-NH2) |  | 2 | 5.01 |  |  | 5.01
6 | CCCC[C@H](NC(C)=O)C(=O)NCC(=O)N(CCCCN)CC(=O)N[C@H](Cc1ccccc1)C(=O)N[C@@H](CCCNC(=N)N)C(=O)N(CCc1c[nH]c2ccccc12)CC(=O)NCC(N)=O |  | 2 |  |  |  | 
7 | CCCC[C@H](NC(C)=O)C(=O)NCC(=O)N(CCCCN)CC(=O)N[C@@H](Cc1ccccc1)C(=O)N(CCCN=C(N)N)CC(=O)N[C@@H](Cc1c[nH]c2ccccc12)C(=O)NCC(N)=O (Ac-[Nle]G[Nlys]F[Gly(N-(CH2)3-guanidino)]WG-NH2) | 0.501 | 2 |  |  |  | 
8 | CCCC[C@H](NC(C)=O)C(=O)NCC(=O)N(CCCCN)CC(=O)NC(Cc1ccccc1)C(=O)N(CCCNC(=N)N)CC(=O)N(CC(=O)NCC(N)=O)Cc1c[nH]c2ccccc12 (single isomer, unassigned) | 3.16 | 2 | 3.16 | 6.31 |  | 3.16
9 | CCCCN(CC(=O)NCC(=O)N(CCCCN)CC(=O)N[C@H](Cc1ccccc1)C(=O)N[C@@H](CCCN=C(N)N)C(=O)N(CCc1c[nH]c2ccccc12)CC(=O)NCC(N)=O)C(C)=O |  | 6.31 | 2 |  |  | 6.31
10 | CCCCN(CC(=O)NCC(=O)N(CCCCN)CC(=O)N[C@H](Cc1ccccc1)C(=O)N[C@@H](CCCNC(=N)N)C(=O)N(CC(=O)NCC(N)=O)Cc1c[nH]c2ccccc12)C(C)=O |  | 3.98 | 0.794 |  | 2 | 2
11 | CCCC[C@H](NC(C)=O)C(=O)NCC(=O)N(CCCCN)CC(=O)N(CC(=O)N[C@@H](CCCN=C(N)N)C(=O)N[C@@H](Cc1c[nH]c2ccccc12)C(=O)NCC(N)=O)Cc1ccccc1 (Ac-[Nle]G[Nlys][Nphe]RWG-NH2) |  | 2 |  |  |  | 
12 | CCCC[C@H](NC(C)=O)C(=O)NCC(=O)N[C@@H](CCCCN)C(=O)N(CC(=O)N[C@@H](CCCN=C(N)N)C(=O)N[C@@H](Cc1c[nH]c2ccccc12)C(=O)NCC(N)=O)Cc1ccccc1 (Ac-[Nle]GK[Nphe]RWG-NH2) |  | 1.26 |  |  |  | 

The remaining compounds from weak to strong by EC50 (Melanocortin receptor 4 [2]), led by results:

Row | EC50 (Melanocortin receptor 5 [1]) [µM] | EC50 (Melanocortin receptor 4 [2]) [µM] | IC50 (Melanocortin receptor 4 [3]) [µM] | EC50 (Melanocortin receptor 3 [4]) [µM] | IC50 (Melanocortin receptor 3 [5]) [µM] | IC50 (Melanocortin receptor 5 [6]) [µM] | Compound
13 |  | 0.794 | 1 | 6.31 | 3.98 | 2 | CCCCN(CC(=O)NCC(=O)N(CCCCN)CC(=O)N[C@H](Cc1ccccc1)C(=O)N(CCCN=C(N)N)CC(=O)N(CCc1c[nH]c2ccccc12)CC(=O)NCC(N)=O)C(C)=O
14 | 6.31 | 0.794 |  | 5.01 |  |  | CCCCN(CC(=O)NCC(=O)N[C@@H](CCCCN)C(=O)N[C@H](Cc1ccccc1)C(=O)N(CCCN=C(N)N)CC(=O)N[C@@H](Cc1c[nH]c2ccccc12)C(=O)NCC(N)=O)C(C)=O
15 | 3.98 | 0.631 | 0.794 | 0.794 | 1.26 | 1.58 | CCCCN(CC(=O)NCC(=O)N[C@@H](CCCCN)C(=O)N[C@H](Cc1ccccc1)C(=O)N[C@@H](CCCNC(=N)N)C(=O)N(CC(=O)NCC(N)=O)Cc1c[nH]c2ccccc12)C(C)=O
16 | 0.251 | 0.631 | 0.398 | 3.98 | 5.01 | 3.16 | CCCC[C@H](NC(C)=O)C(=O)NCC(=O)N[C@@H](CCCCN)C(=O)N[C@H](Cc1ccccc1)C(=O)N(CCCNC(=N)N)CC(=O)N[C@@H](Cc1c[nH]c2ccccc12)C(=O)NCC(N)=O
17 |  | 0.501 | 0.794 |  | 7.94 | 3.16 | CCCCN(CC(=O)NCC(=O)N[C@@H](CCCCN)C(=O)N[C@H](Cc1ccccc1)C(=O)N(CCCN=C(N)N)CC(=O)N(CC(=O)NCC(N)=O)Cc1c[nH]c2ccccc12)C(C)=O
18 | 1 | 0.398 | 0.501 | 3.98 | 3.98 | 1.58 | CCCC[C@H](NC(C)=O)C(=O)NCC(=O)N(CCCCN)CC(=O)NC(Cc1ccccc1)C(=O)N(CCCNC(=N)N)CC(=O)N(CCc1c[nH]c2ccccc12)CC(=O)NCC(N)=O (single isomer, unassigned)
19 | 2 | 0.316 | 0.316 | 2 | 7.94 | 10 | CCCC[C@H](NC(C)=O)C(=O)NCC(=O)N[C@@H](CCCCN)C(=O)N[C@H](Cc1ccccc1)C(=O)N[C@@H](CCCN=C(N)N)C(=O)N(CCc1c[nH]c2ccccc12)CC(=O)NCC(N)=O
20 |  | 0.316 |  | 3.16 |  |  | CCCCN(CC(=O)NCC(=O)N[C@@H](CCCCN)C(=O)N[C@H](Cc1ccccc1)C(=O)N[C@@H](CCCNC(=N)N)C(=O)N(CCc1c[nH]c2ccccc12)CC(=O)NCC(N)=O)C(C)=O
21 | 0.0631 | 0.251 | 0.158 |  | 3.98 | 2 | CCCC[C@H](NC(C)=O)C(=O)NCC(=O)N[C@@H](CCCCN)C(=O)N[C@H](Cc1ccccc1)C(=O)N(CCCCN=C(N)N)CC(=O)N[C@@H](Cc1c[nH]c2ccccc12)C(=O)NCC(N)=O
22 | 0.0126 | 0.251 | 0.158 | 0.501 | 0.631 | 0.501 | CCCC[C@H](NC(C)=O)C(=O)NCC(=O)N[C@@H](CCCCN)C(=O)N[C@H](Cc1ccccc1)C(=O)N(CCCCNC(=N)N)CC(=O)N(CCc1c[nH]c2ccccc12)CC(=O)NCC(N)=O
23 | 0.251 | 0.158 | 0.251 | 0.316 | 0.501 | 0.794 | CCCC[C@H](NC(C)=O)C(=O)NCC(=O)N[C@@H](CCCCN)C(=O)N[C@H](Cc1ccccc1)C(=O)N[C@@H](CCCN=C(N)N)C(=O)N(CC(=O)NCC(N)=O)Cc1c[nH]c2ccccc12
24 | 0.1 | 0.158 | 0.316 | 0.631 | 5.01 | 2 | CCCC[C@H](NC(C)=O)C(=O)NCC(=O)N[C@@H](CCCCN)C(=O)N[C@H](Cc1ccccc1)C(=O)N(CCCNC(=N)N)CC(=O)N(CC(=O)NCC(N)=O)Cc1c[nH]c2ccccc12
25 | 0.316 | 0.1 | 0.251 | 0.158 | 3.16 | 1.26 | CCCCN(CC(=O)NCC(=O)N[C@@H](CCCCN)C(=O)N[C@H](Cc1ccccc1)C(=O)N(CCCN=C(N)N)CC(=O)N(CCc1c[nH]c2ccccc12)CC(=O)NCC(N)=O)C(C)=O
26 | 0.0158 | 0.0794 | 0.0794 | 0.158 | 2 | 1 | CCCC[C@H](NC(C)=O)C(=O)NCC(=O)N[C@@H](CCCCN)C(=O)N[C@H](Cc1ccccc1)C(=O)N(CCCNC(=N)N)CC(=O)N(CCc1c[nH]c2ccccc12)CC(=O)NCC(N)=O
27 | 7.94 | 0.0631 | 0.0631 | 2 | 1.26 | 0.794 | CCCCN(CC(=O)NCC(=O)N(CCCCN)CC(=O)N[C@H](Cc1ccccc1)C(=O)N[C@@H](CCCNC(=N)N)C(=O)N[C@@H](Cc1c[nH]c2ccccc12)C(=O)NCC(N)=O)C(C)=O
28 | 0.794 | 0.00251 | 0.02 | 0.0251 | 0.126 |  | CCCCN(CC(=O)NCC(=O)N[C@@H](CCCCN)C(=O)N[C@H](Cc1ccccc1)C(=O)N[C@@H](CCCN=C(N)N)C(=O)N[C@@H](Cc1c[nH]c2ccccc12)C(=O)NCC(N)=O)C(C)=O
29 | 0.0316 | 0.000501 | 0.00251 | 0.00794 | 0.2 |  | CCCC[C@H](NC(C)=O)C(=O)NCC(=O)N[C@@H](CCCCN)C(=O)N[C@H](Cc1ccccc1)C(=O)N[C@@H](CCCNC(=N)N)C(=O)N[C@@H](Cc1c[nH]c2ccccc12)C(=O)NCC(N)=O
